Measured values as given in ChEMBL document CHEMBL4732082, “Development of novel benzimidazole-derived neddylation inhibitors for suppressing tumor growth invitro and invivo” (Eur J Med Chem, 2021).
The source made the active and inactive calls. The rule behind the calls is not given here.

Tests used:
[1] = tested on: A549; assay: Antiproliferative activity against human A549 cells incubated for 48 hrs by CCK-8 assay; type: functional, cell-based; details: A549, 48 h
Summary of the method: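 Cells from ATCC, passaged six times, grown in DMEM with 10% FBS and penicillin/streptomycin at 37 °C under 5% CO2. Seeded at 2500 cells/well, cultured overnight, treated 48 h, viability read by CCK-8. Run in triplicate; values are the mean of three experiments.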

[2] = biological target: T1, NEDD8-activating enzyme E1 catalytic subunit (Homo sapiens, UniProt Q8TBC4); assay: Inhibition of NAE (unknown origin)-mediated neddylation assessed as suppression of cullin1-Nedd8 adduct formation preincubated for 10 mins followed by ATP addition and measured after 30 mins by immunoblot analysis
T1 sequence (Q8TBC4 whole entry): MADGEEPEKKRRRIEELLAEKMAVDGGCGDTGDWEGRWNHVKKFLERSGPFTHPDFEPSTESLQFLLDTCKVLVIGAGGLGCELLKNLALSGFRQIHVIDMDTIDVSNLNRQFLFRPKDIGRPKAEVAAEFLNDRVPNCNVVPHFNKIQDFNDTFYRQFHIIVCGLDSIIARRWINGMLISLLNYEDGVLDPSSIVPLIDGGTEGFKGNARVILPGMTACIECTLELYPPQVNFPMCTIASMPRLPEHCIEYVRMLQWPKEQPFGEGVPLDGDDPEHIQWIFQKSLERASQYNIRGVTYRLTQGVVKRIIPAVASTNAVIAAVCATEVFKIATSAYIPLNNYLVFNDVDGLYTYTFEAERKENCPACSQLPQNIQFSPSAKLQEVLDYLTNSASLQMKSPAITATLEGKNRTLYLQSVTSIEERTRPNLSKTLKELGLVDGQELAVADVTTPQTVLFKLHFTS

[3] = tested on: A549; assay: Induction of Wee1 accumulation in human A549 cells at 50 uM incubated for 6 to 12 hrs by Western blot analysis; type: functional, cell-based; details: time 6-12 hrs
Summary of the method: (§1)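 A549 cells were treated 6 or 12 h with graded concentrations (4.5–75 μM) against a 0.1% DMSO control. Cells were washed in cold PBS, lysed in RIPA on ice and cleared by centrifugation, and protein was normalized. Cullin-Nedd8 was resolved on non-reducing SDS-PAGE and Wee1/p27 under reducing conditions, then detected by Western blot.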

[4] = tested on: A549; assay: Induction of apoptosis in human A549 cells assessed as necrotic cells at 40 uM after 48 hrs by Annexin V-FITC/PI double staining based flow cytometric analysis (reference value: 1.57%); type: functional
[5] = tested on: A549; assay: Induction of p27 accumulation in human A549 cells at 50 uM incubated for 6 to 12 hrs by Western blot analysis; type: functional, cell-based; details: time 6-12 hrs; summary of the method: as §1
[6] = biological target: T2, NEDD8-activating enzyme E1 regulatory subunit (Homo sapiens) (UniProt Q13564); assay: Inhibition of NAE-mediated neddylation in human A549 cells assessed as suppression of cullin2-Nedd8 adduct formation at 12.5 to 25 uM measured after 6 to 12 hrs by Western blot analysis; type: cell-based; details: dose 12.5-25 µM, time 6-12 hrs; summary of the method: as §1
T2 sequence (whole entry): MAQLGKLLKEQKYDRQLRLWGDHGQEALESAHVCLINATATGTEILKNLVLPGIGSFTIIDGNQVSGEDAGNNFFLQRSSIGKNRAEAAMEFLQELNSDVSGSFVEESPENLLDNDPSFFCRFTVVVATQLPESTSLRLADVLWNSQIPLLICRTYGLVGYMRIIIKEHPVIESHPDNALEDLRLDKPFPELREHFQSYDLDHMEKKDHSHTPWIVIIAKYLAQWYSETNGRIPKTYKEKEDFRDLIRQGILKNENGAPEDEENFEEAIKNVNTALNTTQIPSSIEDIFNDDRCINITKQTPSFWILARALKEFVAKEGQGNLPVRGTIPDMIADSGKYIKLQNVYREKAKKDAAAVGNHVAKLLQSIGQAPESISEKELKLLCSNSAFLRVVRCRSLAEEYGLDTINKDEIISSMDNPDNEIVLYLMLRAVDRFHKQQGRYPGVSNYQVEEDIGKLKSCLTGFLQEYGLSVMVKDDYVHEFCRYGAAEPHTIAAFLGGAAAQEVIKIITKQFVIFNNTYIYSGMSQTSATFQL

[7] = tested on: A549; assay: Induction of apoptosis in human A549 cells assessed as late apoptotic cells at 20 uM after 48 hrs by Annexin V-FITC/PI double staining based flow cytometric analysis (reference value: 4.62%); type: functional
[8] = tested on: A549; assay: Induction of apoptosis in human A549 cells assessed as early apoptotic cells at 10 uM after 48 hrs by Annexin V-FITC/PI double staining based flow cytometric analysis (reference value: 2.04%); type: functional
[9] = tested on: A549; assay: Induction of apoptosis in human A549 cells assessed as late apoptotic cells at 10 uM after 48 hrs by Annexin V-FITC/PI double staining based flow cytometric analysis (reference value: 4.62%); type: functional

IC50 [1]: 20.4 µM
IC50 [2]: 5.51 µM
inhibition [6]: Active
Compound: CCOc1nc2cccc(C(=O)NCCc3ccc(Cl)cc3Cl)c2n1Cc1ccc(-c2ccccc2-c2nnn[nH]2)cc1
Activity [3]: Active
Activity [4]: 1.02%
Activity [5]: Active
Activity [7]: 7.03%
Activity [8]: 2.04%
Activity [9]: 4.62%
